Source: PubChem BioAssay
In the library only some 4.6% were active in any assay of this set; here they are far more common.
GPR7 antag – GPR7 receptor antagonists, primary screen, cell-based, fluorescence, single concentration; GPR7-expressing cells, fluorescence antagonist assay; inhibition, % at 4.4 µM; 290,000 tested, 1.1% active; in the data active = inhibition above about 16%, passing the limit was not always enough;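 note: cells stimulated with the agonist NPW; 0% = agonist with vehicle and 100% = vehicle without agonist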
Target sequence (P48145 whole entry, looked up): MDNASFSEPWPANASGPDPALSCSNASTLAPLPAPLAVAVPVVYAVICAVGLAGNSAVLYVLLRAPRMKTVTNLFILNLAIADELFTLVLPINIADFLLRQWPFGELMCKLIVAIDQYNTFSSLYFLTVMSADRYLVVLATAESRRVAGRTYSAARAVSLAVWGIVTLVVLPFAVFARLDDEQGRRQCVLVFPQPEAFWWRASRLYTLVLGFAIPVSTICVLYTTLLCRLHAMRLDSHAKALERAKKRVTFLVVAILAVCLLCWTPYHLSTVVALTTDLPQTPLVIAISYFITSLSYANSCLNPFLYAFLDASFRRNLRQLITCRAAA
TAAR1 antagonist – human TAAR1 antagonists, primary screen, Fluo-8 calcium fluorescence, CHO RD-HGA16 cells | Trace amine-associated receptor 1 (Homo sapiens), Q96RJ0 | antagonist | inhibition, % at 3 µM | 360,000 tested, 1.5% active | AID 624466, 2012;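 active = inhibition above a per-plate cutoff, the mean inhibition of test compounds on that plate plus 3 SD, cut at about 49% in these data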;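 note: 0% = DMSO plus EC80 beta-PEA response and 100% = DMSO alone without agonist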
Target sequence (Q96RJ0 whole entry, looked up): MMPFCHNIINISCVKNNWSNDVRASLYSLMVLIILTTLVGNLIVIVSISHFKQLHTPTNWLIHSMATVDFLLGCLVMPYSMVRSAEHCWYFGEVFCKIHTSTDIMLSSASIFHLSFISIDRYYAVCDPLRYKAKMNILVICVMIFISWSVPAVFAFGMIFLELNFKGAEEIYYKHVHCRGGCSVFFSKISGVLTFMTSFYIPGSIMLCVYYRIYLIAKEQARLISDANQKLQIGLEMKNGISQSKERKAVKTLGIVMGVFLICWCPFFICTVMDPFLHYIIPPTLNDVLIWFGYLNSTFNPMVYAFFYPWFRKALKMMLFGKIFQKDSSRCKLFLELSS
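Assay system: CHO-derived RD-HGA16 cells stably expressing human TAAR1 plus Gα16. Timing: 140 s kinetic read after compound, 140 s after agonist. Technique: kinetic Fluo-8 calcium fluorescence measurement. Measure: % inhibition of agonist calcium response.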
TAAR1 ag – human TAAR1 agonists, primary screen, Fluo-8 calcium fluorescence, CHO RD-HGA16 cells | 360,000 tested, 0.99% active | AID 624467, 2012 | Trace amine-associated receptor 1 (Homo sapiens), Q96RJ0 | activation, % at 3 µM | vehicle wells 0%, saturating PEA agonist 100%;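 active = activation above the mean activation of all test compounds in the run plus 3 SD, cut at about 38% in these data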
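Benchmarks: low control DMSO, high control PEA (EC100); System: CHO RD-HGA16 cells carrying human TAAR1 plus Gα16; Detection: Fluo-8 fluorescence, 5 s baseline then 140 s kinetic read; Schedule: 17-24 h plating, Fluo-8 75 min 37 °C, 30 min RT; Read-out basis: % activation from peak over basal fluorescence ratio, DMSO-to-PEA scaled.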
OX1R antag-1 – OX1R (HCRTR1) antagonists, primary screen, fluorescence, CHO/OX1R cells, Fluo-8 calcium, orexin A; Orexin/Hypocretin receptor type 1 (Homo sapiens), O43613; Fluo-8 calcium fluorescence; inhibition, % at 5 µM; 330,000 tested, 0.43% active; AID 434989, 2010;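 active = inhibition above its plate's threshold, mean inhibition of all tested compounds on the plate plus 3 SD, cut at about 37% in these data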;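 note: 0% = orexin A challenge wells and 100% = SB-334867-A antagonist wells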
OX1R antag-2 – antagonists of human orexin 1 receptor (OX1R). OX1R-expressing cells, FRET antagonist read-out. inhibition, % at 6.6 µM. 330,000 tested, 1.8% active. AID 485270, 2010; in the data active = inhibition mostly above about 38%, no sharp cut-off; inactive = mostly below about 40%;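 note: 0% = agonist challenge alone and 100% = reference antagonist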
CHO parental Ca – ATP-evoked calcium signal inhibitors, parental CHO, primary screen, counter-screen for OX1R antagonist project, cell-based, fluorescence, Fluo-8 calcium dye; inhibition, % at 5.6 µM; 330,000 tested, 0.63% active; parental CHO-K1, ATP-induced calcium, Fluo-8 fluorescence; AID 463079, 2010;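 active = inhibition above that plate's mean sample inhibition plus 3 SD, cut at about 26% in these data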;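 note: 0% = ATP-challenged DMSO wells and 100% = DMSO wells without ATP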
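Material: parental CHO cells / Compound: single nominal dose of 5.6 µM per compound / Signal: Fluo-8 fluorescence / Replicates: singlicate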
TAAR1 ag conf – human TAAR1 agonists, retest of hits, confirmation, Fluo-8 calcium fluorescence, CHO RD-HGA16 cells | shares compounds with TAAR1 ag | scaled: DMSO 0%, maximal phenethylamine 100% | activation, % at 3 µM | 2,400 tested, 82% active;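 active = activation above a cutoff set at the run's mean compound activation plus 3 SD, cut at about 39% in these data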
Ga16 ag counter – nonselective calcium mobilization agonists, CHO-Ga16 cells, counter-screen for hTAAR1 agonist project, cell-based, fluorescence, CHO-Ga16 parental line; shares compounds with TAAR1 ag; Fluo-8 calcium fluorescence; normalized to maximal ATP response, DMSO zero; activation, % at 3 µM; 2,400 tested, 50% active;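 active = activation above the run cutoff, the mean activation over all tested wells plus 3 SD, cut at about 12% in these data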;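 note: 0% = DMSO wells and 100% = maximal ATP response on the peak over basal ratio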
TAAR1 desensitize – TAAR1 desensitization by agonist hits, confirmation, counter-screen for TAAR1 agonist project, cell-based, fluorescence, tachyphylaxis | AID 651951, 2012 | 2,400 tested, 46% active | shares compounds with TAAR1 ag | CHO RD-HGA16 hTAAR1, Fluo-8 calcium, beta-PEA response inhibition | inhibition, % at 3 µM;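 active = inhibition above the run cutoff, the mean inhibition of all test compounds plus 3 SD, cut at about 49% in these data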;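 note: beta-PEA stimulus applied at its EC80; loss of beta-PEA calcium signal after compound pretreatment read as receptor desensitization; 0% = DMSO with beta-PEA at EC80 and 100% = DMSO alone without agonist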
Ga16 antag count – inhibition of ATP-evoked calcium response in CHO-Ga16 cells, counter-screen for TAAR1 agonist project, cell-based, fluorescence; shares compounds with TAAR1 ag; CHO-Ga16 ATP-induced calcium, Fluo-8 fluorescence; inhibition, % at 3 µM; 2,400 tested, 39% active;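 active = inhibition above the plate's mean compound inhibition plus 3 SD, computed per plate, cut at about 22% in these data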;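 note: 0% = EC80 ATP with DMSO and 100% = DMSO wells without ATP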
Numbers without * were called inactive; nt = no result shown.

SMILES	GPR7 antag	TAAR1 antagonist	TAAR1 ag	OX1R antag-1	OX1R antag-2	CHO parental Ca	TAAR1 ag conf	Ga16 ag counter	TAAR1 desensitize	Ga16 antag count
COC(=O)c1ccc(CNCC(O)COc2ccc(-c3ccccc3)cc2)cc1 (centres undefined)	8	18	56*	-18	0	-4	27	22*	28	30*
CCc1nnc(NC(=O)CCC(=O)NCCc2ccccc2)s1	2	-9	49*	-7	7	-4	16	0	-2	7
CCN(CC)CCCN1C(=O)CSC1c1ccc([N+](=O)[O-])cc1 (centres undefined)	4	7	52*	-13	58	-7	1	2	9	4
O=C(CSCC(=O)NN=Cc1ccccc1)NN=Cc1ccccc1	nt	-12	31	nt	nt	nt	nt	nt	nt	nt
COCc1cc(N2CCNC[C@H]2C)ccc1N1CCS(=O)(=O)CC1	nt	10	1	nt	nt	nt	nt	nt	nt	nt
Cc1ccc(-c2nn(C)c(=O)c3ccccc23)cc1CNC(=O)/C=C/c1ccccc1	-1	13	-1	-31	19	-17	nt	nt	nt	nt
Cc1ccc(C(=O)NCCNC(=O)c2cccnc2)cc1	-7	-13	-1	4	4	1	nt	nt	nt	nt
CN(c1cccc(NC(=O)Nc2cccc(Cl)c2)c1)S(C)(=O)=O	10	19	43*	72*	98*	73*	37	9	32	29*
CCOC(=O)c1ccc(N2CN(CCc3ccccc3)CNC2=S)cc1	-12	nt	nt	4	3	-7	nt	5	nt	3
Cc1ccc(NC(=S)NCC(C)CSc2ccc(Cl)cc2)cc1 (centres undefined)	-12	0	1	-8	24	8	nt	nt	nt	nt
O=C(Cc1c(F)c(F)c(F)c(F)c1F)Nc1nc(-c2ccccc2)cs1	5	47	54*	27	48*	48*	83*	33*	69*	30*
Fc1ccc(Nc2nc(NCc3ccco3)c3ccccc3n2)cc1	3	43	70*	17	4	9	40*	23*	49*	39*
Cc1ccc(C)c(OCCC(=O)NNC(=O)c2ccccc2F)c1	nt	-18	2	0	13	-4	nt	nt	nt	nt
O=C1Cn2nnc(-c3ccccc3)c2C2c3cc(Br)ccc3CCN12 (centres undefined)	nt	-8	2	nt	nt	nt	nt	nt	nt	nt
Clc1ccc(-c2nc3ccncc3[nH]2)cc1	6	19	49*	-19	0	-1	72*	-1	40	8
COc1ccccc1C(=O)NCCC(=O)NCCC12CC3CC(CC(C3)C1)C2	-12	-25	-4	-21	9	-20	nt	nt	nt	nt
CCC(C)CN1C(=O)CSCC1(C)C(=O)NC(C)C (centres undefined)	nt	-15	1	nt	nt	nt	nt	nt	nt	nt
Cc1ccc(NS(=O)(=O)c2ccc(NC(=O)C(C)Sc3ccc(Cl)cc3)cc2)c(C)c1 (centres undefined)	17	18	51*	-4	10	12	25	10	21	26*
COc1cccc(CN(C)C(=O)C2CCCN(C(=O)c3ccc(Cl)cc3)C2)c1 (centres undefined)	nt	-7	0	nt	nt	nt	nt	nt	nt	nt
CCC(O)(CC)C(=O)N=Nc1c(O)[nH]c2ccccc12	-1	2	1	-2	23	-13	nt	nt	nt	nt
Cc1cc(C)c2c(=O)n(CC(=O)Nc3cccc(F)c3)sc2n1	-14	72*	70*	6	17	22	95*	54*	88*	60*
Cc1cc(/C=C2\SC(=O)NC2=O)c(C)n1-c1ccc(N2CCOCC2)cc1	-4	22	60*	-27	16	-13	70*	34*	31	24*
COc1cccc(NC(=O)C2CCCN(S(C)(=O)=O)C2)c1 (centres undefined)	1	2	3	-7	14	-3	nt	nt	nt	nt
Cc1c(C(=O)N2CC[C@@H](N3CCC(O)CC3)[C@H](O)C2)[nH]c2ccc(Cl)cc12	-4	-23	1	10	13	-5	nt	nt	nt	nt
Cc1ccc(-n2c(=O)cc(N3CCc4ccccc4C3)[nH]c2=O)cc1	-8	3	87*	-9	4	-4	4	0	9	6
SMILES	GPR7 antag	TAAR1 antagonist	TAAR1 ag	OX1R antag-1	OX1R antag-2	CHO parental Ca	TAAR1 ag conf	Ga16 ag counter	TAAR1 desensitize	Ga16 antag count
CCCCc1c(-c2ccccc2OC)ncn1CCc1cccc(F)c1	nt	43	69*	nt	nt	nt	66*	4	74*	21
Cc1cccc(NC2=NCC(=O)N2CCc2ccccc2)c1	18	51*	86*	-16	18	-12	106*	5	85*	2
NS(=O)(=O)c1ccc(NC(=O)c2ccc(F)cc2F)c(NC(=O)c2ccc(F)cc2F)c1	-3	-5	10	-13	26	-8	nt	nt	nt	nt
CCN(CC(=O)Nc1cc(Cl)ccc1C)C(=O)CCOc1ccc(C)cc1	nt	-25	-3	-37	28	-21	nt	nt	nt	nt
O=C(NCCc1ccccc1)c1ccc(-c2ccccc2Cl)o1	-10	21	51*	-16	28	-13	16	19*	81*	15
O=C(CNCCc1ccccc1)N1CCc2ccccc2C1	-11	27	81*	-15	20	-27	99*	4	89*	5
O=C(CN(Cc1cccs1)S(=O)(=O)c1ccc(S(=O)(=O)NC2CCCCC2)cc1)Nc1ccccc1	4	27	17	-9	21	-3	nt	nt	nt	nt
COc1ccc(NC(=O)COc2ccc(Br)cc2)c(OC)c1	-4	67*	68*	-16	9	1	43*	13*	29	-3
